Measured values as given in ChEMBL document CHEMBL2346534, “Design, synthesis and in vitro anti-proliferative activity of 4,6-quinazolinediamines as potent EGFR-TK inhibitors” (Eur J Med Chem, 2013).

Key:
Type in all cases: functional
SK-MEL-28 = assay: Cytotoxicity against human SK-MEL-28 cells assessed as cell growth at 10^-5 M after 48 hrs by SRB assay; settings: SK-MEL-28, 48 h, read-out: Activity
How it was run: (§1)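 NCI 60-panel single-dose primary screen at 10^-5 M. Cells are grown in RPMI 1640 with 5% FBS and 2 mM L-glutamine and preincubated 24 h at 37 °C. Drug exposure is 48 h. Cells are TCA-fixed, stained with SRB and absorbance is read at 515 nm. Results are reported as percent growth of treated cells versus untreated controls, corrected using time-zero plates.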

SK-MEL-2 = assay: Cytotoxicity against human SK-MEL-2 cells assessed as cell growth at 10^-5 M after 48 hrs by SRB assay; settings: SK-MEL-2, 48 h, read-out: Activity; how it was run: as §1
Malme-3M = assay: Cytotoxicity against human MALME-3M cells assessed as cell growth at 10^-5 M after 48 hrs by SRB assay; settings: read-out: Activity
How it was run: (§2)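 NCI 60 single-dose screen at 10^-5 M. Cells in RPMI 1640 with 5% FBS and 2 mM L-glutamine, preincubated 24 h at 37 °C/5% CO2. Drug from DMSO stock, then 48 h exposure. TCA fixation, SRB staining, absorbance at 515 nm. Result given as percent growth of treated cells relative to untreated control.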

U-251 = assay: Cytotoxicity against human U251 cells assessed as cell growth at 10^-5 M after 48 hrs by SRB assay; settings: U-251, 48 h, read-out: Activity
How it was run: (§3)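 NCI primary single-dose screen at 10^-5 M. Cells grown in RPMI 1640 with 5% FBS and 2 mM L-glutamine, given 24 h before drug addition, then 48 h exposure at 37 °C, 5% CO2. Cells TCA-fixed, stained with SRB, read at 515 nm. Reported as percent growth of treated cells relative to untreated controls.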

LOX IMVI = assay: Cytotoxicity against human LOXIMVI cells assessed as cell growth at 10^-5 M after 48 hrs by SRB assay; settings: read-out: Activity; how it was run: as §2
SNB-19 = assay: Cytotoxicity against human SNB19 cells assessed as cell growth at 10^-5 M after 48 hrs by SRB assay; settings: SNB-19, 48 h, read-out: Activity; how it was run: as §1
SW-620 = assay: Cytotoxicity against human SW620 cells assessed as cell growth at 10^-5 M after 48 hrs by SRB assay; settings: SW-620, 48 h, read-out: Activity; how it was run: as §3
HCT-15 = assay: Cytotoxicity against human HCT15 cells assessed as cell growth at 10^-5 M after 48 hrs by SRB assay; settings: HCT-15, 48 h, read-out: Activity; how it was run: as §2
HCC 2998 = assay: Cytotoxicity against human HCC2998 cells assessed as cell growth at 10^-5 M after 48 hrs by SRB assay; settings: HCC 2998, 48 h, read-out: Activity; how it was run: as §2
NCI-H226 = assay: Cytotoxicity against human NCI-H226 cells assessed as cell growth at 10^-5 M after 48 hrs by SRB assay; settings: NCI-H226, 48 h, read-out: Activity; how it was run: as §1
A549 = assay: Cytotoxicity against human A549 cells assessed as cell growth at 10^-5 M after 48 hrs by SRB assay; settings: A549, 48 h, read-out: Activity; how it was run: as §2
[1] = Cytotoxicity against human EKVX cells assessed as cell growth at 10^-5 M after 48 hrs by SRB assay; settings: read-out: Activity; how it was run: as §2
MOLT-4 = assay: Cytotoxicity against human MOLT4 cells assessed as cell growth at 10^-5 M after 48 hrs by SRB assay; settings: MOLT-4, 48 h, read-out: Activity; how it was run: as §1
HL-60(TB) = assay: Cytotoxicity against human HL-60(TB) cells assessed as cell growth at 10^-5 M after 48 hrs by SRB assay; settings: HL-60, 48 h, read-out: Activity
How it was run: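 NCI 60-panel single-dose screen. Cells were grown in RPMI 1640 with 5% FBS and 2 mM L-glutamine, preincubated 24 h, then exposed to compound at 10^-5 M (from DMSO stock) for 48 h at 37 °C, 5% CO2. Settled suspension cells were TCA-fixed and SRB-stained, with absorbance read at 515 nm. The value is percent growth of treated versus untreated control cells.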

MDA-MB-468 = assay: Cytotoxicity against human MDA-MB-468 cells assessed as cell growth at 10^-5 M after 48 hrs by SRB assay; settings: MDA-MB-468, 48 h, read-out: Activity; how it was run: as §1
Hs-578T = assay: Cytotoxicity against human Hs578T cells assessed as cell growth at 10^-5 M after 48 hrs by SRB assay; settings: read-out: Activity; how it was run: as §2
MDA-MB-231 = assay: Cytotoxicity against human MDA-MB-231 cells assessed as cell growth at 10^-5 M after 48 hrs by SRB assay; settings: MDA-MB-231, 48 h, read-out: Activity; how it was run: as §2
UO-31 = assay: Cytotoxicity against human UO31 cells assessed as cell growth at 10^-5 M after 48 hrs by SRB assay; settings: UO-31, 48 h, read-out: Activity; how it was run: as §3
TK-10 = assay: Cytotoxicity against human TK10 cells assessed as cell growth at 10^-5 M after 48 hrs by SRB assay; settings: TK-10, 48 h, read-out: Activity; how it was run: as §3
ACHN = assay: Cytotoxicity against human ACHN cells assessed as cell growth at 10^-5 M after 48 hrs by SRB assay; settings: read-out: Activity; how it was run: as §2
A498 = assay: Cytotoxicity against human A498 cells assessed as cell growth at 10^-5 M after 48 hrs by SRB assay; settings: A498, 48 h, read-out: Activity; how it was run: as §2
786-0 = assay: Cytotoxicity against human 786-0 cells assessed as cell growth at 10^-5 M after 48 hrs by SRB assay; settings: 786-0, 48 h, read-out: Activity; how it was run: as §2
[2] = Cytotoxicity against human NCI-ADR-RES cells assessed as cell growth at 10^-5 M after 48 hrs by SRB assay; settings: read-out: Activity; how it was run: as §1
OVCAR-4 = assay: Cytotoxicity against human OVCAR4 cells assessed as cell growth at 10^-5 M after 48 hrs by SRB assay; settings: OVCAR-4, 48 h, read-out: Activity; how it was run: as §1
OVCAR-5 = assay: Cytotoxicity against human OVCAR5 cells assessed as cell growth at 10^-5 M after 48 hrs by SRB assay; settings: OVCAR-5, 48 h, read-out: Activity; how it was run: as §1
OVCAR-3 = assay: Cytotoxicity against human OVCAR3 cells assessed as cell growth at 10^-5 M after 48 hrs by SRB assay; settings: OVCAR-3, 48 h, read-out: Activity; how it was run: as §1
SK-MEL-5 = assay: Cytotoxicity against human SK-MEL-5 cells assessed as cell growth at 10^-5 M after 48 hrs by SRB assay; settings: SK-MEL-5, 48 h, read-out: Activity; how it was run: as §1
HOP-92 = assay: Cytotoxicity against human HOP92 cells assessed as cell growth at 10^-5 M after 48 hrs by SRB assay; settings: HOP-92, 48 h, read-out: Activity; how it was run: as §2

SMILES | growth at 10 µM (SK-MEL-28) | growth at 10 µM (Malme-3M) | growth at 10 µM (U-251) | growth at 10 µM (LOX IMVI) | growth at 10 µM (SNB-19) | growth at 10 µM (SW-620) | growth at 10 µM (HCT-15) | growth at 10 µM (HCC 2998) | growth at 10 µM (NCI-H226) | growth at 10 µM (A549) | growth at 10 µM [1] | growth at 10 µM (MOLT-4) | growth at 10 µM (HL-60(TB)) | growth at 10 µM (MDA-MB-468) | growth at 10 µM (Hs-578T) | growth at 10 µM (MDA-MB-231) | growth at 10 µM (UO-31) | growth at 10 µM (TK-10) | growth at 10 µM (ACHN) | growth at 10 µM (A498) | other results
CCOC(=O)/C(C#N)=C\Nc1ccc2ncnc(Nc3ccc(Cl)cc3)c2c1 | 105% | 142% | 84.7% | 87.5% | 88% | 97.3% | 84.9% | 101% | 99.3% | 66.1% | 20.6% | 50.1% | 76.2% | 26.6% | 89.3% | 93.1% | 43% | 51.3% | 51.2% | 53.1% | growth at 10 µM (SK-MEL-2): 105%; growth at 10 µM (786-0): 83.1%; growth at 10 µM [2]: 72%; growth at 10 µM (OVCAR-4): 89%; growth at 10 µM (OVCAR-5): 92.8%; growth at 10 µM (OVCAR-3): 50.2%; growth at 10 µM (SK-MEL-5): 72%
NC(=O)Nc1ccc2ncnc(Nc3ccc(Cl)cc3)c2c1 | 106% | 117% | 95.7% | 95.5% | 78.6% | 99.1% | 93.1% | 97.9% | 99.8% | 72.5% | 22.4% | 71.2% | 99.9% | -7.15% | 87.8% | 89.3% | 58% | 26.5% | 47.4% | 43.4% | growth at 10 µM (SK-MEL-2): 127%; growth at 10 µM (HOP-92): 74.2%; growth at 10 µM (786-0): 85.9%; growth at 10 µM [2]: 88.7%; growth at 10 µM (OVCAR-4): 91.9%; growth at 10 µM (OVCAR-5): 83.6%; growth at 10 µM (OVCAR-3): 74.2%; growth at 10 µM (SK-MEL-5): 89.2%
CCOC(=O)/C(C#N)=C\Nc1ccc2ncnc(Nc3ccccc3Cl)c2c1 | 119% | 156% | 96.3% | 93% | 94.5% | 116% | 99% | 117% | 116% | 82.4% | 39% | 86.2% | 95.3% | 34.7% | 91% | 86.9% | 66.7% | 53% | 68.7% | 63.7% | growth at 10 µM (SK-MEL-2): 106%; growth at 10 µM (HOP-92): 70.4%; growth at 10 µM (786-0): 91.3%; growth at 10 µM [2]: 99.6%; growth at 10 µM (OVCAR-4): 124%; growth at 10 µM (OVCAR-5): 90.1%; growth at 10 µM (OVCAR-3): 95.3%; growth at 10 µM (SK-MEL-5): 88.3%
CCOC(=O)/C(C#N)=C\Nc1ccc2ncnc(Nc3ccc(Cl)cc3Cl)c2c1 | 109% | 140% | 81.3% | 87.5% | 86.4% | 100% | 92.7% | 119% | 99.8% | 72.1% | 41.7% | 58.8% | 108% | 56.4% | 75.5% | 85.2% | 42% | 44.2% | 62.9% | 48.7% | growth at 10 µM (SK-MEL-2): 110%; growth at 10 µM (HOP-92): 56.5%; growth at 10 µM (786-0): 82.6%; growth at 10 µM [2]: 85.4%; growth at 10 µM (OVCAR-4): 95.1%; growth at 10 µM (OVCAR-5): 82.2%; growth at 10 µM (OVCAR-3): 67.6%; growth at 10 µM (SK-MEL-5): 78.3%
NC(=O)Nc1ccc2ncnc(Nc3cccc(O)c3)c2c1 | 114% | 121% | 87.8% | 101% | 93.1% | 99.1% | 108% | 102% | 102% | 93.5% | 82.6% | 98.8% | 105% | 67.9% | 105% | 104% | 80.1% | 103% | 103% | 77.4% | growth at 10 µM (HOP-92): 78%; growth at 10 µM (786-0): 92.6%; growth at 10 µM [2]: 96.8%; growth at 10 µM (OVCAR-4): 112%; growth at 10 µM (OVCAR-5): 98.1%; growth at 10 µM (OVCAR-3): 82.8%; growth at 10 µM (SK-MEL-5): 101%
